Values belong to the compound of their own block, whether it stands above or below them.
Assays:
[1] = Inhibition of IL8 production in cigarette smoke extract treated human SAE cells at 100 uM; format: functional; parameters: scale not given: the % may be the effect or the level left
Procedure, shortened: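 Primary human small airway epithelial cells, confluent, passages 4-8, kept in 5% CO2 at 37 °C. CSE made by drawing smoke of one unfiltered 2R1 reference cigarette through 25 mL DPBS, set to pH 7.4, filtered and diluted to 5% in growth medium. Compound (100 µM) added 30 min before 5% CSE. After 24 h, supernatant IL-8 read by ELISA. Two-sided Student's t-test, 5% level.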

[2] = Cytotoxicity against human HCT 116 cells after 72 hrs; format: functional, cell-based; details: HCT-116, 72 h
Procedure, shortened: (§1)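 Colon cancer cells (10 000) seeded in DMEM with 10% FBS. After 24 h, treated with 1, 5, 10, 30, 50 and 70 µM compound for 72 h in DMEM with 1% FBS. Cells washed with PBS, trypsinized and counted on a Coulter Counter. IC50 derived. EGCG and Polyphenon E served as positive controls.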

SW480 = assay: Cytotoxicity against human SW480 cells after 72 hrs; format: functional, cell-based; details: SW480, 72 h; procedure, shortened: as §1
[3] = Antiradical activity assessed as DPPH radical scavenging activity; format: physicochemical
Procedure, shortened: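 DPPH radical scavenging done per an earlier method with 400 µM DPPH. Tested on extracts, fractions and pure compounds, with gallic acid as positive control. IC50 reported.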

[4] = Inhibition of IL8 production in human SAE cells at 100 uM; format: functional; parameters: Activity: scale not given: the % may be the effect or the level left
Procedure, shortened: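 Confluent human small airway epithelial cells (passages 4-8, 5% CO2, 37 °C) given compound at 100 µM without smoke extract. IL-8 in supernatant measured by ELISA after 24 h. Significance by two-sided Student's t-test at the 5% level.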

HT-29 = assay: Cytotoxicity against human HT-29 cells after 72 hrs; format: functional, cell-based; details: HT-29, 72 h; procedure, shortened: as §1

SMILES: OC[C@H]1O[C@@H](Oc2cc3c(O)cc(O)cc3[o+]c2-c2cc(O)c(O)c(O)c2)[C@H](O)[C@@H](O)[C@@H]1O
Activity [1]: 96% | IC50 [2]: 12 µM | IC50 (SW480): 20 µM

IC50 [3]: 61.8 µM
SMILES: O=C(O)Cc1c(O)cc(O)cc1OC(=O)c1ccc(O)c(O)c1
Activity [4]: 74.9% | Activity [1]: 70.3% | IC50 [2]: 30 µM

IC50 [3]: 51.4 µM
SMILES: COC(=O)Cc1c(O)cc(O)cc1OC(=O)c1ccc(O)c(O)c1 [JABOTICABIN]
inhibition at 100 µM ([4]; Homo sapiens, SAE): 81.3% | Activity [1]: 47.3% | IC50 (HT-29): 65 µM

SMILES: OC[C@H]1O[C@@H](Oc2cc3c(O)cc(O)cc3[o+]c2-c2ccc(O)c(O)c2)[C@H](O)[C@@H](O)[C@@H]1O [KUROMANIN]
Activity [4]: 65.3% | Activity [1]: 36.4% | IC50 (HT-29): 100 µM | IC50 [2]: 100 µM | IC50 (SW480): 100 µM

Source: ChEMBL document CHEMBL1158044, “Bioactive depsides and anthocyanins from jaboticaba (Myrciaria cauliflora)” (J Nat Prod, 2006)
